Experimental data published in the M2OR odorant receptor database.

Tests used:
Settings in all cases: stereoisomer not certain
OR10H4 (Homo sapiens) = target: T1, OR10H4 (Homo sapiens) (UniProt Q8NGA5)
T1 sequence (whole entry): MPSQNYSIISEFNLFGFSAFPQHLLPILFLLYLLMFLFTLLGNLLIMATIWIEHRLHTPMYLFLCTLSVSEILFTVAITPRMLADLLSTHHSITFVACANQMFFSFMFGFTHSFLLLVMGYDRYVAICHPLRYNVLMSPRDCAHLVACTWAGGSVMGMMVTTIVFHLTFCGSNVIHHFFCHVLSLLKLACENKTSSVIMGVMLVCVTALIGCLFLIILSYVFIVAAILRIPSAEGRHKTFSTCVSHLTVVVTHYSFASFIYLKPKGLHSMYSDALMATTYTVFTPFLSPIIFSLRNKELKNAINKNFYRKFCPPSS
Summary of the method: (§1)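 Each receptor–molecule pair is labelled responsive or non-responsive (inactive) according to whether the original authors judged the measured signal statistically different from baseline. The data were taken from the main text and supplementary material of published papers and checked for typos and inconsistencies. Assay methods differed by source, with transient luciferase assays in mammalian cell lines being common.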

OR10H5 (Homo sapiens) = target: T2, OR10H5 (Homo sapiens) (UniProt Q8NGA6)
T2 sequence (whole entry): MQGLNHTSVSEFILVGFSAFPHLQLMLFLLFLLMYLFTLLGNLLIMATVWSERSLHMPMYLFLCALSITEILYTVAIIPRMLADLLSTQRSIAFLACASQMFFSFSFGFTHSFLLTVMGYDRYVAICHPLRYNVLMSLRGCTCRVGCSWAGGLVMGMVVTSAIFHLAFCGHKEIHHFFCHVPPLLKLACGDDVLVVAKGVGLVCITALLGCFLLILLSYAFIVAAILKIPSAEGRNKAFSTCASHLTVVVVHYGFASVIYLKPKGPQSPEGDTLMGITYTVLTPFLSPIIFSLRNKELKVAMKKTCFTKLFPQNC
Summary of the method: as §1

OR10J1 (Homo sapiens) = target: T3, OR10J1 (Homo sapiens) (UniProt P30954)
T3 sequence (whole entry): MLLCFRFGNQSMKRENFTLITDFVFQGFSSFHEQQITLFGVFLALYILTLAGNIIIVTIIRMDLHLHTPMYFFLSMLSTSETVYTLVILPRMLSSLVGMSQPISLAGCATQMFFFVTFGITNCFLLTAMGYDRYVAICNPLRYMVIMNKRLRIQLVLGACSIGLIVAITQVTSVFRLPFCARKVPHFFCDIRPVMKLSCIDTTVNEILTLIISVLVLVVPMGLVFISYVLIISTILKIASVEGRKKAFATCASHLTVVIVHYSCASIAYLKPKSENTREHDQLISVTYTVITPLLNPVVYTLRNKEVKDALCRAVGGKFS
Summary of the method: as §1

OR10J3 (Homo sapiens) = target: T4, OR10J3 (Homo sapiens) (UniProt Q5JRS4)
T4 sequence (whole entry): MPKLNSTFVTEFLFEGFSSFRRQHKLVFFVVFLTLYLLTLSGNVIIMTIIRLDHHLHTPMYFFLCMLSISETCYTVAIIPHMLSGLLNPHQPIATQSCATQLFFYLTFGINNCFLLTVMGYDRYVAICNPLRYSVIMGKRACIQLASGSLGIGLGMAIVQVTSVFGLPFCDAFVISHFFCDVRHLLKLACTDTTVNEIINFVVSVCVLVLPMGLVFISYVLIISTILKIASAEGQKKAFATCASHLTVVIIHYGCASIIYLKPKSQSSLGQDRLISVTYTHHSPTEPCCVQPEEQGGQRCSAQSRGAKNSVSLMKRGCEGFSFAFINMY
Summary of the method: as §1

OR10J5 (Homo sapiens) = target: T5, OR10J5 (Homo sapiens) (UniProt Q8NHC4)
T5 sequence (whole entry): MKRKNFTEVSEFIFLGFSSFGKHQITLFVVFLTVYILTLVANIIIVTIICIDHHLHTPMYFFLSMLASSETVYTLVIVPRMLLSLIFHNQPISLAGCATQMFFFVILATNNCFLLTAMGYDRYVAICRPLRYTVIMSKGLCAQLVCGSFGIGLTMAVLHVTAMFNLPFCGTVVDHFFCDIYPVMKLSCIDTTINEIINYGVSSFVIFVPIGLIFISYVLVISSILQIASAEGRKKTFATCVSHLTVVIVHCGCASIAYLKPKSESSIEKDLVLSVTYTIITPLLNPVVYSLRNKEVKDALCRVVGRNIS
Summary of the method: as §1

OR10K1 (Homo sapiens) = target: T6, OR10K1 (Homo sapiens) (UniProt Q8NGX5)
T6 sequence (whole entry): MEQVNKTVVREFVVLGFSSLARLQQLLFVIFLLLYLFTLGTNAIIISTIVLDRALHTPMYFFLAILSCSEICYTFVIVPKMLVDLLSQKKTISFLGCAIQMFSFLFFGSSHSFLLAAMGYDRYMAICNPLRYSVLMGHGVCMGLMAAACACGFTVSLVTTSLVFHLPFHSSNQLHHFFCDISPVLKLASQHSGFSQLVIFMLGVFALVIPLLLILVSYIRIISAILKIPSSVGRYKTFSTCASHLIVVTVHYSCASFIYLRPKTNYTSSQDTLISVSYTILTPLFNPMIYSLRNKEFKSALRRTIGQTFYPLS
Summary of the method: as §1

OR10P1 (Homo sapiens) = target: T7, OR10P1 (Homo sapiens) (UniProt Q8NGE3)
T7 sequence (whole entry): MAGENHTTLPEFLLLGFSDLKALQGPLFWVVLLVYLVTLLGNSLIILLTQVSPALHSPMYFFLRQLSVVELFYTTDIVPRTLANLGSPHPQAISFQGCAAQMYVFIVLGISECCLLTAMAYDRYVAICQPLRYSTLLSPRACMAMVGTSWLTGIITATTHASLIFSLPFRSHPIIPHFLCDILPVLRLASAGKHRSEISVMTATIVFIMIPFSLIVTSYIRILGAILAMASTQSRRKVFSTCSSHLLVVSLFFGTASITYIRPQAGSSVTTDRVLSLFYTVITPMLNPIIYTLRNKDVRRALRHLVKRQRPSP
Summary of the method: as §1

OR10Q1 (Homo sapiens) = target: T8, OR10Q1 (Homo sapiens) (UniProt Q8NGQ4)
T8 sequence (whole entry): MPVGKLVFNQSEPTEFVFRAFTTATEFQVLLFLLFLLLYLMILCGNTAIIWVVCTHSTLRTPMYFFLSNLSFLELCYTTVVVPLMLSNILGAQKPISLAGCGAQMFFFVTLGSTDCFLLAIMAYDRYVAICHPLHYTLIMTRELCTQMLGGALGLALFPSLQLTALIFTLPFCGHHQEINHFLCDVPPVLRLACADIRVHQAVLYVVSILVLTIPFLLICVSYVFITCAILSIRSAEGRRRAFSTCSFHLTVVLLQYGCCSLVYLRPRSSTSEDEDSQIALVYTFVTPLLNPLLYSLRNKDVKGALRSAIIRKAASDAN
Summary of the method: as §1

OR10R2 (Homo sapiens) = target: T9, OR10R2 (Homo sapiens) (UniProt Q8NGX6)
T9 sequence (whole entry): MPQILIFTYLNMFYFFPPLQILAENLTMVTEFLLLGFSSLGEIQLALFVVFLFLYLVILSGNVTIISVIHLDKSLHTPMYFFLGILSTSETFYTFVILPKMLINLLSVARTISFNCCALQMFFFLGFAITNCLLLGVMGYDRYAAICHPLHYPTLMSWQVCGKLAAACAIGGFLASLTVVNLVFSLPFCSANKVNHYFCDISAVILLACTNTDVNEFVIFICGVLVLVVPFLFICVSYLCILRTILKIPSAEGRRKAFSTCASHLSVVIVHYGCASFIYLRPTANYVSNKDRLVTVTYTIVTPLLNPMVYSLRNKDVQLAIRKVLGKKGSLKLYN
Summary of the method: as §1

OR10S1 (Homo sapiens) = target: T10, OR10S1 (Homo sapiens) (UniProt Q8NGN2)
T10 sequence (whole entry): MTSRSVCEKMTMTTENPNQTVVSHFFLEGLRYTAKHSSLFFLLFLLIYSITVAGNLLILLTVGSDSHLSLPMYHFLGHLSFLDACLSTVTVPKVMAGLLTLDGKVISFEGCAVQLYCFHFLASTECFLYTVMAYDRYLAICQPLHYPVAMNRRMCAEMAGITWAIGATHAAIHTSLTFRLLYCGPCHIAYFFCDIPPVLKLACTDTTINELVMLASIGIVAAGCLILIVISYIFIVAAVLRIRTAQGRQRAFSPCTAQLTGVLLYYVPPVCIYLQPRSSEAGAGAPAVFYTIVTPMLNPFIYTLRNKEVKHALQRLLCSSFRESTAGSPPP
Summary of the method: as §1

OR10T2 (Homo sapiens) = target: T11, OR10T2 (Homo sapiens) (UniProt Q8NGX3)
T11 sequence (whole entry): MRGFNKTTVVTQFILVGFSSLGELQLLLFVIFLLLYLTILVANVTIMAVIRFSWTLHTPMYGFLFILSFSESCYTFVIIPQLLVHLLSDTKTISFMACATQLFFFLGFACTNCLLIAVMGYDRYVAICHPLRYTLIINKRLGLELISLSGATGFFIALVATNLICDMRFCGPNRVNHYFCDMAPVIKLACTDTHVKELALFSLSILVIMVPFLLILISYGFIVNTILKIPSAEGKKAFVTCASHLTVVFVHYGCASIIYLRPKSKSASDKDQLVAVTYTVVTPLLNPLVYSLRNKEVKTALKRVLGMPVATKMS
Summary of the method: as §1

OR10V1 (Homo sapiens) = target: T12, OR10V1 (Homo sapiens) (UniProt Q8NGI7)
T12 sequence (whole entry): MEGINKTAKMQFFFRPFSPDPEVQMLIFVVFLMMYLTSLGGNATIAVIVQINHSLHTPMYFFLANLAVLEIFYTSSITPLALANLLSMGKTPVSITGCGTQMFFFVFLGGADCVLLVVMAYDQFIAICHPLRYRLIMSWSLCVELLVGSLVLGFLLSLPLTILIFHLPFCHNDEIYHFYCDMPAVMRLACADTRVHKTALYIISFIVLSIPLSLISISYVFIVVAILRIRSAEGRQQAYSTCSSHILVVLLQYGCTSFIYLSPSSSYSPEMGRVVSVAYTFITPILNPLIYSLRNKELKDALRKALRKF
Summary of the method: as §1

OR10W1 (Homo sapiens) = target: T13, OR10W1 (Homo sapiens) (UniProt Q8NGF6)
T13 sequence (whole entry): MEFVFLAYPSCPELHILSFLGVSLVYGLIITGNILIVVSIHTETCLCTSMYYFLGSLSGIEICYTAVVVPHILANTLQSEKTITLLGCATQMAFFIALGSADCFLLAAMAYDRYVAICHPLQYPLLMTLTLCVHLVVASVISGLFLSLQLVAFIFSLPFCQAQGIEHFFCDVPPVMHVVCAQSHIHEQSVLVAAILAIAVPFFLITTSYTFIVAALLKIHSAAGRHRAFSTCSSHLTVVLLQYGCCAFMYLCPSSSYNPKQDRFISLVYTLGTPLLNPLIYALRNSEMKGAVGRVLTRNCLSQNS
Summary of the method: as §1

OR10X1 (Homo sapiens) = target: T14, OR10X1 (Homo sapiens) (UniProt Q8NGY0)
T14 sequence (whole entry): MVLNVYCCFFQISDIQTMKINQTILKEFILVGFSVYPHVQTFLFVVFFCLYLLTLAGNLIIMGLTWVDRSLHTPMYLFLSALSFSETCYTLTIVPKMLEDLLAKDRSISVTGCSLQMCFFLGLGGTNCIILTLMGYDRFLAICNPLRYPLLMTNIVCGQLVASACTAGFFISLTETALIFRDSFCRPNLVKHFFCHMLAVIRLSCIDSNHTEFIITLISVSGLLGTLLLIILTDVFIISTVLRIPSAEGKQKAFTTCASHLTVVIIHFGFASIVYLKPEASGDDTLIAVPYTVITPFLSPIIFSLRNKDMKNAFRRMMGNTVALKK
Summary of the method: as §1

OR10Z1 (Homo sapiens) = target: T15, OR10Z1 (Homo sapiens) (UniProt Q8NGY1)
T15 sequence (whole entry): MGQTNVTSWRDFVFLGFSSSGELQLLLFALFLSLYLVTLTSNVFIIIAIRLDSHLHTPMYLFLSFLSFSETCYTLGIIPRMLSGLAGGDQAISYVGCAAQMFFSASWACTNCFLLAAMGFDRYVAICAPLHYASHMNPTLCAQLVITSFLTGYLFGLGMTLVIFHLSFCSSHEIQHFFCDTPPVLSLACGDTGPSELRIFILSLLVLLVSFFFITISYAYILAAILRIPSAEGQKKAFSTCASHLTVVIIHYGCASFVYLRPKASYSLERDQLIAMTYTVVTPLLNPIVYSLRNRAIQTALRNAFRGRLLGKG
Summary of the method: as §1

OR11A1 (Homo sapiens) = target: T16, OR11A1 (Homo sapiens) (UniProt Q9GZK7)
T16 sequence (whole entry): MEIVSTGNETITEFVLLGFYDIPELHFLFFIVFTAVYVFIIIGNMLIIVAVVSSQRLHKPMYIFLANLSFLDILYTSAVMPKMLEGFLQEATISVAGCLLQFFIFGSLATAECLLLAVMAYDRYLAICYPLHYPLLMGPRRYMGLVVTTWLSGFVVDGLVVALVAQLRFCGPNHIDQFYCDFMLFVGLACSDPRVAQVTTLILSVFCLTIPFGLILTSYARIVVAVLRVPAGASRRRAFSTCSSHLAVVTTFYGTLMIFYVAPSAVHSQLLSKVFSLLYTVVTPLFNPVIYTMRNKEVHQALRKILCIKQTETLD
Summary of the method: as §1

OR11G2 (Homo sapiens) = target: T17, OR11G2 (Homo sapiens) (UniProt Q8NGC1)
T17 sequence (whole entry): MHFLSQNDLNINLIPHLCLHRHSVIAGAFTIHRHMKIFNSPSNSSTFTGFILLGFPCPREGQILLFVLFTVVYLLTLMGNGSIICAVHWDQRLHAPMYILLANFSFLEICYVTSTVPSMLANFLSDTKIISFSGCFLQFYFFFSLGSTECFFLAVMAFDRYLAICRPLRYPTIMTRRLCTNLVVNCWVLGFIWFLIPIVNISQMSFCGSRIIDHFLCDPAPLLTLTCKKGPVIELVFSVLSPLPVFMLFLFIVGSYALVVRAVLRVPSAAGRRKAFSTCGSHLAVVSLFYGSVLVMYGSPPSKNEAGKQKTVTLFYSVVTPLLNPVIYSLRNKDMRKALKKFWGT
Summary of the method: as §1

OR11H1 (Homo sapiens) = target: T18, OR11H1 (Homo sapiens) (UniProt Q8NG94)
T18 sequence (whole entry): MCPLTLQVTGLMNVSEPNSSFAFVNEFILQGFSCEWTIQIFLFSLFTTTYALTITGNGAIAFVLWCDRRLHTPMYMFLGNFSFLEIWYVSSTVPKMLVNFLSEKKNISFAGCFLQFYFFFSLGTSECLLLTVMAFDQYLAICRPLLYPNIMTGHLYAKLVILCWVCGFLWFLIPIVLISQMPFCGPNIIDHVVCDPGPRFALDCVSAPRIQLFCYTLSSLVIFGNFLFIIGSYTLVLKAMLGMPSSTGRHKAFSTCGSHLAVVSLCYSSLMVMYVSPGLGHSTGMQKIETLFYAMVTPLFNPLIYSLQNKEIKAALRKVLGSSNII
Summary of the method: as §1

Measured: odorant receptor agonist call;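 further: active if original authors judged signal statistically different from baseline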

CCCCCCC=CCCC=O
inactive: all assays above

CCCC(=O)C(C)=O
inactive: OR10J5 (Homo sapiens)

CCCCCC=O
inactive: OR10J5 (Homo sapiens)
